This passage reports ED50 results from ChEMBL document CHEMBL1122031, “(+/-)-4-Aryl-4,5-dihydro-3H-1,3-benzodiazepines. 2. Nuclear-substituted analogues of (+/-)-4,5-dihydro-2,3-dimethyl-4-phenyl-3H-1,3-benzodiazepine and (+/-)-4,5-dihydro-2-ethyl-3-methyl-4-phenyl-3H-1,3-benzodiazepine as potential antidepressant agents” (1982).

What all share (assay type): functional
Experiment [1] is filed under the species Mus musculus. Put plainly: Evaluated for prevention of amphetamine aggregation toxicity in mice,.
The species entered for experiment [2] is Mus musculus. Put plainly: Inhibition of pentylenetetrazole (PTZ)-induced lethality in mice.
Experiment [3] deals with Mus musculus. Put plainly: Inhibition of tetrabenazine-induced ptosis (TBZ) in mice by peroral administration. The note with it: po. The method in brief:
(§1)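 Mice dosed with the compound and scored for prevention of tetrabenazine-induced ptosis. ED₅₀ was derived by linear regression analysis and reported with 95% confidence limits.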

In the next experiment the test system is Rattus norvegicus. Put plainly: Compound, administered intraperitoneally and was evaluated for potentiation of the 5-hydroxytryptophan-induced behavioral syndrome in pargyline pretreated rats. The note with it: ip.
For experiment [4], the system named is Mus musculus. Description: Compound, administered perorally and was evaluated for prevention of amphetamine aggregation toxicity in mice. To be noted: po.
For experiment [5], the system named is Mus musculus. Description: Compound, administered intraperitoneally and was evaluated for inhibition of pentylenetetrazole (PTZ)-induced lethality in mice. The note with it: ip.
For experiment [6], the system named is Mus musculus. Put plainly: Evaluated for antidepressant activity by inhibition of tetrabenazine-induced ptosis (TBZ) in mice by ip administration. The method in brief: as §1

The structures appear in SMILES notation.

In general, ED50 refers to the dose at which the effect has come halfway, by size or by number of responders. Regarding `CCC1=Nc2ccccc2CC(c2ccccc2)N1C` (centres undefined), the ED50 in the experiment listed under Mus musculus [1] was more than 20 mg/kg; in the experiment listed under Mus musculus [2] (Mus musculus, read-out: ED50) it was more than 40 mg/kg; with Mus musculus [3], 1.6 mg/kg; in the experiment with Rattus norvegicus it was more than 10 mg/kg.
As to `COc1ccc(C2Cc3ccccc3N=C(C)N2C)cc1` (centres undefined), the results for the ED50 with Mus musculus [4], with Mus musculus [3] and in the experiment with Mus musculus [5] were more than 20 mg/kg, 19.8 mg/kg and more than 40 mg/kg, respectively.
For `CC1=Nc2ccccc2CC(c2ccccc2Cl)N1C` (centres undefined), the ED50 is more than 20 mg/kg in the experiment filed under Mus musculus [1]; more than 40 mg/kg in the experiment listed under Mus musculus [2] (Mus musculus, read-out: ED50); more than 5 mg/kg in the experiment with Mus musculus [6].
As to `CC1=Nc2ccccc2CC(c2ccccc2C)N1C` (centres undefined), the ED50 in the experiment listed under Mus musculus [1] was more than 20 mg/kg; in the experiment filed under Mus musculus [2] (Mus musculus, read-out: ED50), more than 40 mg/kg; with Mus musculus [3] it was 5.5 mg/kg.
For `CCC1=Nc2ccc(Cl)cc2CC(c2ccccc2)N1C` (centres undefined), the 50% effective dose (ED50) is more than 40 mg/kg in the experiment listed under Mus musculus [2]; more than 20 mg/kg in the experiment listed under Mus musculus [2] (Mus musculus, read-out: ED50); approximately 20 mg/kg in the experiment with Mus musculus [6].
For `CCC1=Nc2ccc(Cl)cc2CC(c2ccccc2F)N1C` (centres undefined), in that order: more than 20 mg/kg, more than 40 mg/kg and more than 20 mg/kg.
Consider `CC1=Nc2ccccc2CC(c2ccc(Cl)cc2)N1C` (centres undefined), for which the ED50 was more than 20 mg/kg in the experiment listed under Mus musculus [1]; more than 40 mg/kg in the experiment listed under Mus musculus [2] (Mus musculus, read-out: ED50); 0.52 mg/kg in the experiment with Mus musculus [3]; more than 10 mg/kg in the experiment on Rattus norvegicus.
For the compound `CCC1=Nc2ccccc2CC(c2ccc(F)cc2)N1C` (centres undefined), the ED50 in the experiment on Mus musculus [3] turned out to be 8.4 mg/kg.
For the compound `CC1=Nc2ccc(Cl)cc2CC(c2ccccc2)N1C` (centres undefined), the ED50 in the experiment filed under Mus musculus [1] was more than 20 mg/kg; in the experiment listed under Mus musculus [2] (Mus musculus, read-out: ED50) it was more than 40 mg/kg; in the experiment with Mus musculus [6] it was not below 20 mg/kg.
For `CC1=Nc2ccc(Cl)cc2CC(c2ccccc2F)N1C` (centres undefined), in that order: more than 20 mg/kg, more than 40 mg/kg and more than 20 mg/kg.
For `CCC1=Nc2ccccc2CC(c2ccc(OC)c(OC)c2)N1C` (centres undefined), the ED50 in the experiment on Mus musculus [4] was more than 20 mg/kg; in the experiment on Mus musculus [6], 8.2 mg/kg; in the experiment on Mus musculus [5], more than 40 mg/kg.
In the case of `COc1ccc(C2Cc3ccccc3N=C(C)N2C)cc1OC` (centres undefined), the results for the 50% effective dose (ED50) in the experiment on Mus musculus [4], in the experiment on Mus musculus [3] and with Mus musculus [5] were more than 20 mg/kg, 5 mg/kg and more than 40 mg/kg, respectively.
Turning to `CCC1=Nc2ccccc2CC(c2ccccc2F)N1C` (centres undefined), the ED50 in the experiment listed under Mus musculus [1] was more than 20 mg/kg; in the experiment listed under Mus musculus [2] (Mus musculus, read-out: ED50), more than 40 mg/kg; with Mus musculus [3], 7 mg/kg.
Turning to `CC1=Nc2ccccc2CC(c2ccc(F)cc2)N1C` (centres undefined), the ED50 was more than 20 mg/kg in the experiment filed under Mus musculus [1]; more than 40 mg/kg in the experiment filed under Mus musculus [2] (Mus musculus, read-out: ED50); 3.6 mg/kg in the experiment with Mus musculus [3]; more than 10 mg/kg with Rattus norvegicus.
`CCC1=Nc2ccccc2CC(c2ccc(OC)cc2)N1C` (centres undefined): the ED50 in the experiment on Mus musculus [4] was more than 20 mg/kg; in the experiment with Mus musculus [3], 2.8 mg/kg; with Mus musculus [5], more than 40 mg/kg.
In the experiment with Mus musculus [3], `CCC1=Nc2ccccc2CC(c2ccccc2Cl)N1C` (centres undefined) had an ED50 of 4.1 mg/kg.
With `CCC1=Nc2ccccc2CC(c2ccc(Cl)cc2)N1C` (centres undefined), the ED50 is more than 20 mg/kg in the experiment filed under Mus musculus [2] (Mus musculus, read-out: ED50) and less than 5 mg/kg with Mus musculus [6].
With `CC1=Nc2ccccc2CC(c2ccc(C)cc2)N1C` (centres undefined), the 50% effective dose (ED50) in the experiment filed under Mus musculus [1] is more than 20 mg/kg; in the experiment listed under Mus musculus [2] (Mus musculus, read-out: ED50), more than 40 mg/kg; with Mus musculus [3], 5.2 mg/kg; with Rattus norvegicus, more than 10 mg/kg.
As for `CCC1=Nc2ccccc2CC(c2ccccc2C)N1C` (centres undefined), the ED50 in the experiment listed under Mus musculus [2] was more than 20 mg/kg; in the experiment listed under Mus musculus [2] (Mus musculus, read-out: ED50), more than 40 mg/kg; in the experiment on Mus musculus [3], 3.1 mg/kg.
With `CC1=Nc2ccccc2CC(c2ccccc2F)N1C` (centres undefined), the ED50 is more than 20 mg/kg in the experiment filed under Mus musculus [1]; more than 40 mg/kg in the experiment filed under Mus musculus [2] (Mus musculus, read-out: ED50); 7.6 mg/kg in the experiment with Mus musculus [3]; more than 10 mg/kg with Rattus norvegicus.
In the same order, the values of `CCC1=Nc2ccccc2CC(c2ccc(C)cc2)N1C` (centres undefined) are more than 20 mg/kg, more than 40 mg/kg, 6.1 mg/kg and more than 10 mg/kg.
`CN(C)CCC=C1c2ccccc2CCc2ccccc21` [AMITRIPTYLINE] showed an ED50 in the experiment on Mus musculus [3] of 1.9 mg/kg.
For `CC1=Nc2ccccc2CC(c2ccccc2)N1C` (centres undefined) [DAZEPINIL], the ED50 in the experiment filed under Mus musculus [1] was more than 20 mg/kg; in the experiment listed under Mus musculus [2] (Mus musculus, read-out: ED50), more than 40 mg/kg; in the experiment with Mus musculus [3] it was 2.1 mg/kg; in the experiment on Rattus norvegicus, more than 10 mg/kg.
